An excerpt weighted towards active compounds, which were near 2.5% of everything screened.
SENP1 FRET inh – SENP1 (human) catalytic domain inhibition; recombinant SENP1 catalytic domain, CyPet-SUMO1-YPet FRET cleavage; hit rate 0.21% among 360,000; Q9P0U3; inhibition, % at 10 µM;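 active = inhibition at least 30% at 10 µM, raw YFP signal under a set limit, fluorescence ratio 0.5 to 1.5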
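Assay system: hSENP1 catalytic domain, recombinant. Amount: SENP1 enzyme, 20 pM final. Schedule: 50 min reaction, RT, dark. Technique: FRET, CFP and YFP emission. Control set: no-enzyme wells low, DMSO-plus-enzyme wells high control.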
ABHD5 PLIN5 PPI – ABHD5-PLIN5 protein interaction inhibition; Q00G26+Q8WTS1; Split G. princeps luciferase complementation, luminescence, 4 h; inhibition, % at 4 µM; hit rate 0.78% among 360,000;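 active = inhibition above the mean inhibition across every tested compound plus 3 SD, cut at about 22% in these data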
NadD block – blocks S. aureus nicotinate mononucleotide adenylyltransferase | hit rate 0.78% among 360,000 | AID 602399 | inhibition, % at 20 µM | purified NadD enzyme, colorimetric absorbance read-out; in the data active = inhibition above about 26%
GRK2 inh – human GRK2 inhibition via aptamer displacement; AID 488847; hit rate 0.59% among 330,000; bead flow cytometry, FAM-aptamer displacement from GRK2; inhibition of aptamer binding, % at 10 µM;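 active = inhibition of aptamer binding above 40%, roughly 3 SD of noise, on plates passing a quality check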;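 note: median bead fluorescence of bound FAM aptamer so fluorescent compounds give negative values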
Beta2AR agonist – activates human beta-2 adrenergic receptor causing internalization. P07550. Am2.2-beta2AR cells, FAP receptor internalization, flow cytometry. response, % (concentration not given with the values). hit rate 0.43% among 340,000;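 active = response above a set limit, near 3 SD of response in nonfluorescent compounds, cut at about 42% in these data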
Target sequence (P07550 whole entry, looked up): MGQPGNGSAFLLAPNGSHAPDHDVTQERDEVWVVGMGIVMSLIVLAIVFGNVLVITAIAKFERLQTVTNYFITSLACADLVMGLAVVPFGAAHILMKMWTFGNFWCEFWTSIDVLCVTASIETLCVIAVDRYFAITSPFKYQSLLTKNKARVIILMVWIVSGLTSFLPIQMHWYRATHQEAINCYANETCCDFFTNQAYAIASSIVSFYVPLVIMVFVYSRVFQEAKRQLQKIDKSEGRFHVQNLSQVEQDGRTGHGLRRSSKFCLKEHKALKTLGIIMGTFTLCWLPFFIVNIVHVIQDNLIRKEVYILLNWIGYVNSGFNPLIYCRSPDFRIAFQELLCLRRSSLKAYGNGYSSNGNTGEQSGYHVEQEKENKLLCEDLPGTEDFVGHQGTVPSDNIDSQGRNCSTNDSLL
ABHD5-PLIN5 conf – ABHD5-PLIN5 interaction inhibition, confirmed; shares compounds with ABHD5 PLIN5 PPI; biochemical ABHD5-PLIN5 interaction, luminescence; inhibition, % at 4 µM; hit rate 67% among 2,200; in the data active = inhibition above about 23%
HNF4 counter – active in HNF4 split-luciferase counter-screen for ABHD5-PLIN5 inhibitors; shares compounds with ABHD5 PLIN5 PPI; AID 651674; inhibition, % at 4 µM; hit rate 77% among 2,200; HNF4 dimerization, luminescence, biochemical;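 active = mean inhibition across replicate wells exceeding the computed hit threshold, cut at about 13% in these data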;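 note: light from luciferase halves that rejoin when HNF4 fusion proteins dimerize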
Each line names hits and unclear results; the compound was inactive in the other large screens (follow-up assays come after a bar, where shown).

CCc1ccccc1NS(=O)(=O)c1ccc2[nH]cc(C(=O)NCC3CCCO3)c(=O)c2c1 (stereo not drawn)	none
O=C1Nc2ccc(Br)cc2/C1=C/C(=O)c1ccc2c(c1)OCO2	ABHD5 PLIN5 PPI 72.3, Beta2AR agonist 54.7 | ABHD5-PLIN5 conf 92.9 | HNF4 counter 90.2
COCC1=C(C(=O)OC)C(c2ccco2)n2ncnc2N1 (stereo not drawn)	ABHD5 PLIN5 PPI 38.0 | ABHD5-PLIN5 conf inactive | HNF4 counter inactive
O=C(COC(=O)c1cc(-c2ccc(Cl)s2)nc2ccccc12)NCc1ccco1	ABHD5 PLIN5 PPI 38 | ABHD5-PLIN5 conf 59 | HNF4 counter 56
N#C/C(=C\c1ccc(N2CCOCC2)o1)c1ccccc1	ABHD5 PLIN5 PPI 76 | ABHD5-PLIN5 conf 37 | HNF4 counter 101
Cc1sc2nc3c(SC(C)C(=O)O)cc(C(=O)c4ccccc4O)cn3c(=O)c2c1C (stereo not drawn)	none
Cc1ccc(OCC(=O)NCCNC(=O)c2cnccn2)cc1	none
O=C1OC(NC(=O)c2ccccc2)C(n2cc(CO)nn2)=C1Cl (stereo not drawn)	ABHD5 PLIN5 PPI 64 | ABHD5-PLIN5 conf 90 | HNF4 counter 103
Cc1nn(-c2ccccc2)c2nc(-c3ccncc3)cc(C(=O)NCc3ccco3)c12	ABHD5 PLIN5 PPI 24 | ABHD5-PLIN5 conf inactive | HNF4 counter 26
CC(C)C[C@H]1CN([C@@H](Cc2ccccc2)CN2CCC[C@@H]2CN2C(=O)C(=O)NC[C@@H]2Cc2ccc(O)cc2)C(=O)C(=O)N1CC1CCCCCC1	none (no result: GRK2 inh, Beta2AR agonist)
COc1ccc(CN2CCC(C(=O)c3ccc(Cl)cc3)CC2)cc1	none
C[C@H](CO)N1C[C@H](C)[C@H](CN(C)C(=O)Nc2cccc(C(F)(F)F)c2)OCc2cnnn2CCCC1=O	none (no result: GRK2 inh, Beta2AR agonist)
N#C/C(=C/c1ccc(N2CCOCC2)o1)C(=O)NC1CCCCC1	ABHD5 PLIN5 PPI 27.4 | ABHD5-PLIN5 conf inactive | HNF4 counter 33.7
CC[C@@H]1CCC[C@@H](O)[C@@H](C)C(=O)O[C@H](C)[C@@H](C)C/C=C(C)/C(OC)=C\C(=O)N(C)C([C@@H](C)CC)C(=O)N(C)[C@@H](C(C)C)C(=O)N(C)[C@@H](COC)C(=O)N2CCC[C@H]2C(=O)N(C)[C@@H](C(C)C)C(=O)N2CCC[C@H]2C(=O)O1 (stereo partly drawn)	none (no result: GRK2 inh, Beta2AR agonist)
CC(C)(C)NC(=O)C(c1ccccc1F)n1c(=O)c(-c2ccco2)nc2ccccc21 (stereo not drawn)	ABHD5 PLIN5 PPI 54.1 (no result: NadD block, GRK2 inh, Beta2AR agonist) | ABHD5-PLIN5 conf 91.0 | HNF4 counter 36.5
O=C(/C(=C/c1ccc(Cl)cc1)c1nc2ccccc2[nH]1)c1cccs1	ABHD5 PLIN5 PPI 58, Beta2AR agonist 62 | ABHD5-PLIN5 conf 101 | HNF4 counter 94
Cn1cc(CCCC(=O)NCc2ccc(F)cc2)c2ccccc21	none
Cc1ccc(/C=C/C(=O)Nc2ccc(Oc3ccccc3)cc2)o1	ABHD5 PLIN5 PPI 24.2 | ABHD5-PLIN5 conf inactive | HNF4 counter 39.0
O=C(/C=C/c1ccccc1)c1ccccc1	ABHD5 PLIN5 PPI 35.0 | ABHD5-PLIN5 conf 82.0 | HNF4 counter 75.7
Cc1ccc(OCC(=O)NCCC2=CCCCC2)cc1	none
O=C(C1CCC(=O)N(C2CCCC2)C1)N1CCN(Cc2cccc(F)c2)CC1 (stereo not drawn)	none
COc1ccccc1N1CCN(c2ncnc3n[nH]c(Br)c23)CC1	none (no result: GRK2 inh, Beta2AR agonist)
Cc1ccc(C(=O)NCCc2nnc3ccc(SCC(=O)NCc4ccc(F)cc4)nn23)cc1	none
COCc1cccc(C2=CC(=O)C[C@H](c3ccc(F)cc3)C2)c1	none
CCOc1ccc(/C=N/NC(=O)Cc2csc(Nc3cccc(C(F)(F)F)c3)n2)c(OCC)c1	none
OCCc1ccc(O)cc1	none
CN(C(=O)COC(=O)C1CCN(S(=O)(=O)c2c(Cl)cccc2Cl)CC1)C1CCCCC1	none
O=C(/C=C/c1ccccc1)c1ccc2ccccc2c1	ABHD5 PLIN5 PPI 52.9 (no result: GRK2 inh) | ABHD5-PLIN5 conf 76.0 | HNF4 counter 62.5
C#CCOCCOCCOCCNc1nc(N2CCN(C(=O)CCCCCCCCCCNC(=O)[C@@H](CCC(=O)O)n3cc(CCCCCN)nn3)CC2)nc(N2CCN(C(=O)CCCCCCCCCCNC(=O)[C@H](CCCCN)n3cc(C[C@@H](C)CC)nn3)CC2)n1	ABHD5 PLIN5 PPI 41.2, NadD block 36.2 | ABHD5-PLIN5 conf inactive | HNF4 counter inactive
O=S(=O)(Nc1nc2ccccc2nc1NCc1ccco1)c1ccc(F)cc1	ABHD5 PLIN5 PPI 25 | ABHD5-PLIN5 conf inactive | HNF4 counter inactive
O=C1C=CC(=O)N1CCCCCCCCCCN1C(=O)C=CC1=O	ABHD5 PLIN5 PPI 58.0 (no result: GRK2 inh) | ABHD5-PLIN5 conf 68.0 | HNF4 counter 105.7
COc1ccc(NC(=O)Cc2ccccc2)cn1	none
